# Assay outcomes (PubChem BioAssay)
# Only a selection was taken, and hits are over-represented in it overall.
# INS-1E rescue: preserves ATP levels in cytokine-treated INS-1E cells; INS-1E cytokine-induced death, ATP luminescence, 48 h; normalised: neutral wells 0, positive control 100; protection from cytokine-induced ATP loss, % at 10 µM; 0.1% of 20,000 active; AID 488910;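 active = mean replicate protection from cytokine-induced ATP loss at least 50% and at least 75% of replicates each reaching 50%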
#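 Assay system – rat INS-1E insulinoma cell line · Quantity – 8000 cells per well · Buffer or medium – RPMI without phenol red, 5% FBS · Schedule – 48 h co-treatment, 10 min post-lysis read · Technique – luminescent ATP assay (CellTiter-Glo)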
# A1 apoptosis 2: compounds inhibiting A1, read as caspase activation | MEF A1-2A-BIM cells, caspase-Glo luminescence, 3 h; percent of clofoctol response, DMSO zero | caspase activation, % (concentration not given with the values) | 24,000 tested, under 10 active | AID 2465; in the data active = caspase activation above about 5.9%
#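 system = A1-2A-BIM-expressing MEF cells | quantity = 2500 MEF cells/well | dosing = 50 nL compound per well, pinned | schedule = overnight cell settling, then 3 h compound exposure, 37 °C | signal = luminescence from DEVD-luciferin Caspase-Glo reagent, 1:1 in 50 mM HEPES, 1 h RT | read-out = Caspase-3/7 activation, seen as rise in luminescence signal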
# T cruzi HTS: inhibitors of intracellular Trypanosoma cruzi | intracellular Trypanosoma cruzi in host cells, plate reader | activity score (inhibition), % at 5.01 µM | AID 651903 | 4.9% of 22,000 active; in the data active = activity score above about 55%;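 also: parasites and compound incubated about four days before reading; 0% = median of neutral control wells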
# Active calls of the source: *; . = not tested or not shown.
SMILES,INS-1E rescue,A1 apoptosis 2,T cruzi HTS
C[C@@H]1CN([C@@H](C)CO)C(=O)c2cccc(NC(=O)Nc3ccc(F)cc3)c2O[C@@H]1CN(C)Cc1ccncc1,5.9,.,-5.2
C[C@@H]1CN([C@@H](C)CO)C(=O)c2cccc(NC(=O)c3ccc(-c4nccs4)cc3)c2O[C@H]1CN(C)C(=O)NC1CCCCC1,6.5,-0.2,5.3
C[C@H]1CN([C@@H](C)CO)C(=O)Cc2cc(NC(=O)Nc3ccc(C(F)(F)F)cc3)ccc2O[C@@H]1CN(C)Cc1ccc2c(c1)OCO2,-6.9,.,17.6
Cc1ccc(S(=O)(=O)Nc2ccc3c(c2)C(=O)N([C@@H](C)CO)C[C@H](C)[C@@H](CN(C)Cc2ccc(C(F)(F)F)cc2)O3)cc1,.,.,64.6*
C[C@H]1CN([C@@H](C)CO)C(=O)Cc2cc(NS(=O)(=O)c3ccc(Cl)cc3)ccc2O[C@H]1CN(C)Cc1ccc(C(=O)Nc2ccccc2N)cc1,21.1,0.6,66.1*
C[C@@H]1CN([C@H](C)CO)C(=O)Cc2cc(NC(=O)Cc3cn(C)c4ccccc34)ccc2O[C@H]1CN(C)Cc1ccc(Oc2ccccc2)cc1,-19.8,.,77.7*
COc1ccc(NC(=O)Nc2ccc3c(c2)C(=O)N([C@H](C)CO)C[C@H](C)[C@H](CN(C)C(=O)Nc2ccc(C(F)(F)F)cc2)OCCCC[C@H](C)O3)cc1,.,0.9,.
CC(C)=CCCC(C)(OC1OC(COC2OC(CO)C(O)C2O)C(O)C(O)C1O)C1CCC2(C)C1C(O)CC1C3(C)CCC(OC4OC(CO)C(O)C(O)C4OC4OC(CO)C(O)C(O)C4O)C(C)(C)C3CCC12C (stereo not drawn),.,0.1,.
C[C@H]1CN([C@@H](C)CO)C(=O)c2cc(NC(=O)Nc3cccc4ccccc34)ccc2O[C@H]1CN(C)Cc1ccc(Cl)c(Cl)c1,.,-1.3,47.7
Cc1noc(C)c1S(=O)(=O)Nc1ccc2c(c1)C(=O)N([C@H](C)CO)C[C@@H](C)[C@H](CN(C)S(C)(=O)=O)O2,3.5,0.6,-9.0
CC(C)(C)[C@H]1C=C(C(=O)Nc2ccccc2)O[C@@H](OCc2ccc(CO)cc2)C1,.,-0.3,.
COc1ccc(S(=O)(=O)Nc2ccc3c(c2)C(=O)N([C@@H](C)CO)C[C@H](C)[C@@H](CN(C)C(=O)Nc2ccc(C(F)(F)F)cc2)OCCCC[C@@H](C)O3)cc1,.,-0.6,.
C[C@H]1CN([C@@H](C)CO)C(=O)c2cccc(NC(=O)NC3CCCCC3)c2O[C@@H]1CN(C)C(=O)Nc1ccc(F)cc1,1.4,0.0,-4.8
C[C@H]1CN([C@@H](C)CO)C(=O)Cc2cc(NC(=O)CCCCCC(=O)Nc3ccccc3N)ccc2O[C@H]1CN(C)Cc1ccc2c(c1)OCO2,.,0.7,.
C[C@@H]1CN([C@@H](C)CO)C(=O)c2cccc(NS(=O)(=O)c3ccc(F)cc3)c2O[C@@H]1CN(C)Cc1ccc(C(=O)Nc2ccccc2N)cc1,26.2,.,51.5
C[C@@H]1CN([C@H](C)CO)C(=O)Cc2cc(NS(=O)(=O)c3ccc(Cl)cc3)ccc2O[C@H]1CN(C)S(=O)(=O)c1ccc(F)cc1,10.1,-0.3,-6.0
C[C@@H]1CN([C@H](C)CO)C(=O)c2cccc(NC(=O)c3ccc(-c4nccs4)cc3)c2O[C@H]1CN(C)Cc1ccc(Cl)c(Cl)c1,-22.4,1.5,47.2
C[C@@H]1CN([C@@H](C)CO)C(=O)Cc2cc(NS(=O)(=O)c3ccc(Cl)cc3)ccc2O[C@@H]1CN(C)C(=O)Nc1ccc(C(F)(F)F)cc1,-13.5,-0.1,2.2
C[C@H]1CN([C@@H](C)CO)C(=O)Cc2cc(NC(=O)NC3CCCCC3)ccc2O[C@H]1CN(C)Cc1ccc(C(=O)Nc2ccccc2N)cc1,3.3,-1.5,67.3*
C[C@@H]1CN([C@@H](C)CO)C(=O)Cc2cc(NC(=O)Nc3ccc(C(F)(F)F)cc3)ccc2O[C@@H]1CN(C)Cc1ccncc1,-17.5,0.5,69.4*
C[C@@H]1CN([C@H](C)CO)C(=O)c2cc(NC(=O)CCCN(C)C)ccc2O[C@H]1CN(C)Cc1ccc(Cl)c(Cl)c1,-6.7,.,-16.8
C[C@@H]1CN([C@H](C)CO)C(=O)c2cccc(NC(=O)C3CCOCC3)c2O[C@@H]1CN(C)Cc1ccccc1,1.0,0.2,-9.0
C[C@H](CO)N1C[C@H](C)[C@H](CN(C)Cc2ccc(C(F)(F)F)cc2)Oc2c(NC(=O)c3ccncc3)cccc2C1=O,-1.6,-0.5,64.5*
C[C@@H]1CCCCO[C@H](CN(C)C(=O)c2ccccc2)[C@H](C)CN([C@H](C)CO)C(=O)c2cc(NS(=O)(=O)c3ccc(Cl)cc3)ccc2O1,.,1.4,.
Cc1noc(C)c1S(=O)(=O)Nc1ccc2c(c1)CC(=O)N([C@H](C)CO)C[C@H](C)[C@H](CN(C)Cc1ccc(Oc3ccccc3)cc1)O2,-26.6,2.0,.
SMILES,INS-1E rescue,A1 apoptosis 2,T cruzi HTS
COc1ccc(S(=O)(=O)Nc2ccc3c(c2)CC(=O)N([C@@H](C)CO)C[C@@H](C)[C@H](CN(C)Cc2ccc(C(F)(F)F)cc2)O3)cc1,.,-0.8,.
O=C(CCCCCCC(=O)Nc1ccccc1O)N/N=C/c1ccc(O)c2ccccc12,-1.3,1.3,-3.1
C[C@H]1CN([C@@H](C)CO)C(=O)c2cccc(NC(=O)c3ccncc3)c2O[C@@H]1CN(C)Cc1ccc(Oc2ccccc2)cc1,-14.0,-0.7,78.2*
C[C@@H]1CN([C@H](C)CO)C(=O)CCCn2nncc2CO[C@H]1CN(C)S(=O)(=O)c1cccs1,.,.,-24.6
C[C@@H]1CN([C@H](C)CO)C(=O)Cc2cc(NC(=O)Nc3cccc4ccccc34)ccc2O[C@H]1CN(C)CC1CCCCC1,0.7,.,68.5*
C[C@H](CO)N1C[C@H](C)[C@@H](CN(C)Cc2ccc(C(=O)O)cc2)Oc2c(NC(=O)c3ccncc3)cccc2C1=O,1.0,0.9,-18.4
C[C@H](CO)N1C[C@H](C)[C@H](CN(C)S(=O)(=O)c2cccs2)Oc2ncc(C#Cc3ccc(F)cc3)cc2C1=O,.,.,65.1*
C[C@H](CO)N1C[C@H](C)[C@@H](CN(C)Cc2ccc(Oc3ccccc3)cc2)Oc2c(NS(=O)(=O)c3ccc(Cl)cc3)cccc2C1=O,-15.4,.,64.9*
Cc1ccc(S(=O)(=O)Nc2cccc3c2O[C@H](CN(C)Cc2ccc(C(=O)Nc4ccccc4N)cc2)[C@H](C)CN([C@H](C)CO)C3=O)cc1,22.6,.,50.0
C[C@@H]1CN([C@H](C)CO)C(=O)c2cc(NC(=O)CCN3CCOCC3)ccc2O[C@@H]1CN(C)S(=O)(=O)c1ccc(Cl)cc1,-6.8,.,0.3
C[C@@H]1CCCCO[C@H](CN(C)C(=O)Nc2ccc3c(c2)OCO3)[C@@H](C)CN([C@H](C)CO)C(=O)c2cc(NS(=O)(=O)c3cccs3)ccc2O1,-0.9,0.3,-6.2
C[C@H](CO)N1C[C@H](C)[C@H](CN(C)CC2CC2)Oc2c(NC(=O)c3cnccn3)cccc2C1=O,-6.5,0.5,-18.4
C[C@@H]1CN([C@H](C)CO)C(=O)c2cccc(NC(=O)Nc3cccc4ccccc34)c2O[C@H]1CN(C)C(=O)NC1CCCCC1,4.8,-1.3,10.1
Cc1cc(C(=O)Nc2cccc3c2O[C@@H](CN(C)Cc2ccc(-c4ccccc4)cc2)[C@@H](C)CN([C@H](C)CO)C3=O)n(C)n1,-20.0,-0.7,63.9*
